Cneo AK release = Cryptococcus neoformans cell lysis inducers, primary screen, AK release luminescence, single concentration; lysis activity, % at 15 µM; C. neoformans lysis, adenylate kinase release luminescence, 4 h; normalised: neutral wells 0, clomiphene wells 100; actives 0.2% (n = 360,000); AID 651654, 2012;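 active = mean lysis activity across replicates of at least 80%, whatever share of replicates individually reach that level; inactive = mean lysis activity below 80%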
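Test system: log-phase Cryptococcus neoformans yeast cells. Input: 5 × 10^6 yeast cells/mL. Medium: fresh YPD growth medium. Doses: single dose. Incubation: static 4 h at 37 °C with compound, 1 h detection. Measured by: luminescent adenylate kinase detection reagent. Read-out: signal increase indicating cell lysis. Benchmarks: Clomiphene.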
Efflux pump inh = inhibitors of Candida efflux pumps in yeast, primary screen, S. cerevisiae, Nile Red, multiplex; S. cerevisiae Candida pump triplex; inhibition, % at 10 µM; actives 0.44% (n = 330,000); AID 485275, 2010;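 active = plate passing quality check with inhibition over a set limit, or well fluorescence over plate mean plus 4 SD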;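 note: Nile Red retained in pooled yeast measured as flow cytometry median fluorescence; higher means more Nile Red kept so more efflux inhibition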
Mot1-301 SUMO = yeast Mot1-301 growth rescue at high temperature, primary screen, SUMOylation pathway inhibitor project, S. cerevisiae, ATP luminescence, 38.5C | S. cerevisiae Mot1-301 growth rescue; percent above DMSO median, 100 means doubled | growth rescue, % at 18.8 µM | actives 1% (n = 320,000) | AID 2716, 2010;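 active = every valid replicate shows activation above 250% relative to neutral control wells; inactive = the rest, any valid replicate at or below 250%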
C2C12 statin = suppressors of statin myotoxicity in C2C12 myotubes, primary screen, cell-based, single point, plate reader | C2C12 myotubes + simvastatin, ATP luminescence, 48 h; scaled: DMSO 0, geranylgeraniol control 100 | rescue of ATP level, % at 7.49 µM | actives 0.78% (n = 330,000) | AID 602340, 2012;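 active = mean ATP rescue above about 67%, or every replicate alone reaching that limit, limit read from the data, passing the limit was not always enough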;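 note: myotubes were challenged with 10 µM simvastatin during compound exposure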
Numbers stand for hits; i = inactive; ? = inconclusive; nt = not tested or not shown; + = active, no number. An excerpt weighted towards active compounds, which were near 1.8% of everything screened.

SMILES	Cneo AK release	Efflux pump inh	Mot1-301 SUMO	C2C12 statin
CCN(CC)C(=O)N1CCC(NC(=O)Cc2ccccc2)CC1	i	i	i	i
CN1CCN(C(=O)c2ccccc2NC(=O)CCN2C(=O)c3ccccc3C2=O)CC1	i	i	336	i
O=[N+]([O-])c1ccc(/C=N/n2cnc3ccccc32)s1	i	i	377.5	nt
CC(NC(=O)c1ccco1)C(=O)N1CCCCC1 (stereo not given)	i	i	i	i
NS(=O)(=O)c1ccc(CCNC(=O)CNC(=O)c2ccccc2F)cc1	i	i	i	i
CCOC(=O)C1(CCCc2ccccc2)CCN(C(=O)CCc2cnn(C)c2)CC1	nt	i	i	nt
C[C@@H]1CN([C@@H](C)CO)C(=O)Cc2cc(NC(=O)CCCCCC(=O)Nc3ccccc3N)ccc2O[C@H]1CN(C)Cc1ccc(-c2ccccc2)cc1	i	nt	nt	94
CCOc1ccccc1NC(=O)Cn1cnc2c(cnn2-c2ccc(C)c(C)c2)c1=O	i	i	i	132
N#Cc1ccc(-c2ccc3c(c2)[C@@H]2[C@@H](CCN2C(=O)Cc2ccccc2)[C@@H](CO)N3)cc1	89	nt	nt	i
Cc1nc(SCC(=O)NCC(F)(F)F)c2c(-c3cccs3)csc2n1	nt	i	i	nt
Cc1ccc(C)c(NC(=O)C2CC=CCC2C(=O)O)c1 (stereo not given)	i	i	i	i
Cc1cc(C)n(-c2nc3ccccc3nc2N2CCN(S(=O)(=O)c3cccc(C#N)c3)CC2)n1	i	i	i	i
Cc1ccc(S(=O)(=O)N2C[C@@H](O)COC[C@H]3O[C@H](CC(=O)NCc4ccc5c(c4)OCO5)CC[C@@H]32)cc1	104	nt	nt	i
O=C(O)C1CCCCC1C(=O)NC1C2CC3CC(C2)CC1C3 (stereo not given)	i	i	i	i
O=C(C[C@@H]1CC[C@@H]2[C@H](COC[C@H](O)CN2Cc2cccc(C(F)(F)F)c2)O1)NCc1ccc(Cl)cc1	82.9	nt	nt	i
Cc1ccc(S(=O)(=O)N2CC3(C)CN(S(=O)(=O)c4ccc(C)cc4)CC(C)(C2)C3=O)cc1	i	i	i	i
COCC(C)NS(=O)(=O)c1ccc(C)cc1 (stereo not given)	i	i	i	141
C[C@H](O)C#Cc1cnc2c(c1)C(=O)N([C@@H](C)CO)C[C@@H](C)[C@@H](CN(C)C(=O)CN1CCOCC1)O2	i	nt	nt	i
CC(=O)c1cc2c(cc1NC(=O)c1c(-c3ccccc3)noc1C)OCO2	i	i	i	85
O=C(CSC1=NS(=O)(=O)c2ccccc2N1)NCCc1ccccc1	nt	i	i	i
CN1C(=O)CC(N2CCN(c3ccccc3)CC2)C1=O (stereo not given)	i	i	i	137.9
N#CC(C(=O)NCCc1ccccc1)c1nc2ccccc2nc1N1CCCCC1 (stereo not given)	i	i	i	i
C[C@H](CO)N1C[C@H](C)[C@@H](CN(C)Cc2ccc(C(F)(F)F)cc2)Oc2ccc(NC(=O)Cc3ccccc3)cc2CC1=O	i	nt	nt	115.6
CCCCNC(=O)C1(C)CCCCCN1Cc1cc2ccccc2o1 (stereo not given)	i	nt	nt	77
N#C/C(=C/c1ccc(O)c(O)c1)c1nc2ccccc2[nH]1	i	2.0	i	i
SMILES	Cneo AK release	Efflux pump inh	Mot1-301 SUMO	C2C12 statin
O=C(COC(=O)CCCC1=NS(=O)(=O)c2ccccc2N1)Nc1ccccc1	i	i	i	i
COc1cc(SC)ccc1C(=O)OCC(=O)NC1CCCCC1	i	i	i	i
O=S(=O)(NCCO)c1cccc2cccnc12	i	i	i	i
c1ccc(CC2CCN(Cc3ccccn3)CC2)cc1	nt	i	343	nt
O=C(O)CCCC(=O)Nc1ccccc1Br	i	i	i	71
COc1ccc2c(CN3CCN(c4ccccc4OC)CC3)cc(=O)oc2c1	i	nt	nt	i
C[C@H]1CN([C@@H](C)CO)S(=O)(=O)c2ccc(-c3cccnc3)cc2O[C@H]1CN(C)C(=O)NC1CCCCC1	i	nt	nt	?
C[C@@H]1CN([C@H](C)CO)C(=O)Cc2cc(NC(=O)Cc3cn(C)c4ccccc34)ccc2O[C@@H]1CN(C)Cc1ccc(Oc2ccccc2)cc1	i	nt	nt	i
Cc1cccc(C)c1NS(=O)(=O)c1ccc(F)cc1	i	i	i	115
NS(=O)(=O)c1ccc(CCNC(=O)/C=C/c2ccccc2[N+](=O)[O-])cc1	nt	i	i	nt
CCc1nc2ccccc2n1Cc1ccc(OC)c(OC)c1	i	i	i	i
CC(=O)Nc1cccc(-c2ccnc3c2CC(C)(C(=O)Nc2ccc(Cl)c(C(F)(F)F)c2)O3)c1 (stereo not given)	i	nt	nt	80
O=c1nc(-c2ccccc2)c2ccccc2[nH]1	116	i	i	i
O=C(N/N=C\c1ccc(CNS(=O)(=O)c2ccccc2)o1)C(=O)Nc1ccc(F)cc1	nt	i	i	nt
O=C(NC1CCCC1)C1CC(=O)N(c2ccccc2)C1 (stereo not given)	i	i	356.3	i
CO/C([O-])=N/c1c[n+](-c2ccc(Cl)cc2)no1	i	i	290	i
C[C@@H]1CN([C@H](C)CO)C(=O)c2cccc(NC(=O)Nc3ccccc3)c2O[C@H]1CN(C)Cc1ccc(C(=O)Nc2ccccc2N)cc1	i	nt	nt	113
CSc1ccccc1C(=O)Nc1cc(C)cc(C)c1	i	i	i	i
COc1ccccc1-c1ccc2c(c1)O[C@@H](CN(C)C(=O)c1ccncc1)[C@H](C)CN([C@@H](C)CO)S2(=O)=O	i	nt	nt	i
Cc1[nH]nc2c1C1(C(=O)N(Cc3ccc(Cl)cc3)c3ccccc31)C(C#N)=C(N)O2 (stereo not given)	i	i	i	105
c1ccc(-c2ccc(-c3cn4c(n3)CCC4)cc2)cc1	i	i	i	i
O=C(CNC(=O)c1cnccc1C(F)(F)F)c1cccc(Cl)c1	i	i	i	78
C[C@@H]1CN([C@H](C)CO)C(=O)c2cccc(NC(=O)Nc3cccc4ccccc34)c2O[C@@H]1CN(C)S(=O)(=O)c1ccccc1	i	nt	nt	i
CCc1c(C)c2ccc(OCC(=O)N(C)C)c(C)c2oc1=O	i	i	i	i
COc1ccc(CCNC(=O)COC(=O)/C=C/c2ccc(OCC#N)c(OC)c2)cc1OC	nt	i	i	nt
SMILES	Cneo AK release	Efflux pump inh	Mot1-301 SUMO	C2C12 statin
O=C(C[C@H]1CC[C@@H]2[C@H](COC[C@H](O)CN2CC2CCOCC2)O1)NCc1ccc(Cl)cc1	86.3	nt	nt	i
Cc1ccc(OCC(=O)O/N=C(\N)Cc2ccc(Cl)cc2)cc1	i	i	i	i
Cn1cnc(S(=O)(=O)N[C@@H]2CC[C@H](CC(=O)N3CCN(c4ccccc4)CC3)O[C@@H]2CO)c1	i	nt	nt	i
CC1O[C@@H](OCC2O[C@@H](Oc3cc(O)c4c(c3)OC(c3ccc(O)cc3)CC4=O)[C@H](O)[C@@H](O)[C@@H]2O)[C@H](O)[C@H](O)[C@H]1O (stereo not given in full)	i	i	i	i
C[C@@H]1CN([C@@H](C)CO)C(=O)c2cc(NS(=O)(=O)c3ccc(Cl)cc3)ccc2O[C@@H](C)CCCCO[C@@H]1CN(C)C(=O)Nc1cccc2ccccc12	i	nt	nt	142
COc1ccc(C)cc1NC(=O)C(=O)c1cn(CC(=O)N2CCCC2)c2ccccc12	i	i	i	i

Source: PubChem BioAssay
